Source: ChEMBL document CHEMBL1667740, “Phenolic glycosides with antimalarial activity from Grevillea "Poorinda Queen"” (J Nat Prod, 2011)

How the values were obtained:
[1] = tested on: Plasmodium falciparum; assay: Antimalarial activity against chloroquine-sensitive Plasmodium falciparum D6 infected in human O positive red blood cells assessed as inhibition of [3H]-hypoxanthine uptake after 48 hrs; assay type: functional, organism-based
Outline: (§1)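 Synchronised ring-stage parasites (sorbitol selection) kept in RPMI-1640 with HEPES, glucose, hypoxanthine, gentamycin, 10% human plasma and 4% O+ RBCs under 5% O2/5% CO2/90% N2 at 37 °C. Assay at 2% hematocrit and 1% parasitemia in hypoxanthine-free medium. DMSO stocks of 20-25 mg/mL, ten 2-fold dilutions in triplicate, 48 h. [3H]-hypoxanthine (0.2 µCi) added at 24 h. IC50 taken against compound-free controls.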

[2] = Selectivity index, ratio of IC50 for human HepG2 cells to IC50 for Plasmodium falciparum 3D7
[3] = tested on: HEK293; assay: Cytotoxicity against human HEK293 cells after 72 hrs by alamar blue assay; assay type: cell-based; details: HEK293, 72 h
Outline: (§2)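 HEK-293 and HepG2 cells grown in RPMI 1640 with 10% FBS and L-glutamine at 37 °C. Seeded at 5 × 10^3 cells/well and left 24 h before drug addition. Compounds tested from 312 to 0.6 µg/mL, artesunate and chloroquine from 120 µM to 60 nM, in triplicate for 72 h. DMSO vehicle and cell-free background wells as controls. 10% Alamar Blue added for 2 h, fluorescence read at ex 530/em 595 nm. IC50 from at least two independent experiments, mean ± SD.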

[4] = tested on: HepG2; assay: Cytotoxicity against human HepG2 cells after 72 hrs by alamar blue assay; assay type: cell-based; details: HepG2, 72 h; outline: as §2
[5] = Selectivity index, ratio of IC50 for human HEK293 cells to IC50 for Plasmodium falciparum 3D7
[6] = tested on: Plasmodium berghei; assay: Antimalarial activity against Plasmodium berghei infected in mouse assessed as reduction of parasite infection at 2 mg/kg, sc qd for 4 days relative to control; assay type: functional; parameters: scale not given: the % may be the effect or the level left; details: route subcutaneous
[7] = tested on: Plasmodium berghei; assay: Antimalarial activity against Plasmodium berghei infected in mouse assessed as reduction of parasite infection at 1 mg/kg, sc qd for 4 days relative to control; assay type: functional; parameters: scale not given: the % may be the effect or the level left; details: route subcutaneous
[8] = tested on: Mus musculus; assay: Toxicity in mouse assessed as physical stress at 32 mg/kg, sc qd for 4 days; assay type: organism-based; parameters: dose 32 mg/kg, route subcutaneous; details: in vivo, 96 h
Outline: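 Tolerability in healthy mice: subcutaneous dosing for 4 days. Mice watched for physical stress, namely ruffled coat, extreme pallor, weight loss, shaking and reduced mobility.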

[9] = tested on: Plasmodium falciparum; assay: Antimalarial activity against chloroquine, pyrimethamine, and mefloquine-resistant Plasmodium falciparum Dd2 infected in human O positive red blood cells assessed as inhibition of [3H]-hypoxanthine uptake after 48 hrs; assay type: functional, organism-based; outline: as §1
[10] = tested on: Plasmodium falciparum; assay: Antimalarial activity against chloroquine and pyrimethamine-resistant Plasmodium falciparum K1 infected in human O positive red blood cells assessed as inhibition of [3H]-hypoxanthine uptake after 48 hrs; assay type: functional, organism-based; outline: as §1
[11] = tested on: Plasmodium falciparum; assay: Antimalarial activity against chloroquine-sensitive Plasmodium falciparum 3D7 infected in human O positive red blood cells assessed as inhibition of [3H]-hypoxanthine uptake after 48 hrs; assay type: functional, organism-based; outline: as §1
[12] = tested on: Plasmodium falciparum; assay: Antimalarial activity against multidrug-resistant Plasmodium falciparum TM93-C1088 infected in human O positive red blood cells assessed as inhibition of [3H]-hypoxanthine uptake after 48 hrs; assay type: functional, organism-based; outline: as §1
[13] = tested on: Plasmodium berghei; assay: Antimalarial activity against Plasmodium berghei infected in mouse assessed as reduction of parasite infection at 32 mg/kg, sc qd for 4 days relative to control; assay type: functional; parameters: scale not given: the % may be the effect or the level left; details: route subcutaneous
[14] = tested on: Plasmodium falciparum; assay: Antimalarial activity against multidrug-resistant Plasmodium falciparum TM90-C2B infected in human O positive red blood cells assessed as inhibition of [3H]-hypoxanthine uptake after 48 hrs; assay type: functional, organism-based; outline: as §1
[15] = tested on: Plasmodium berghei; assay: Antimalarial activity against Plasmodium berghei infected in mouse assessed as reduction of parasite infection at 32 mg/kg, sc bid for 4 days relative to control; assay type: functional; parameters: scale not given: the % may be the effect or the level left; details: route subcutaneous
Outline: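 Peters 4-day suppressive test in female mice (n = 6) inoculated intraperitoneally with 20 × 10^6 P. berghei ANKA-infected erythrocytes. Test articles dissolved in Tween 80/ethanol (7:3, v/v), diluted 10-fold in distilled water, and given subcutaneously from D0 (about 2 and 6 h post-inoculation) over 4 days. Chloroquine prepared in water. Giemsa-stained thin smears on D+1 to D+4. Microscopic % infected erythrocytes, suppression at D+4 versus vehicle control.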

| SMILES | IC50 [1] [µM] | SI [2] | IC50 [3] [µM] | IC50 [4] [µM] | SI [5] | Activity [6] [%] | Activity [7] [%] | Activity [8] | IC50 [9] [µM] | IC50 [10] [µM] | IC50 [11] [µM] | IC50 [12] [µM] | Activity [13] [%] | IC50 [14] [µM] | Activity [15] [%] |
| --- | --- | --- | --- | --- | --- | --- | --- | --- | --- | --- | --- | --- | --- | --- | --- |
| C[C@H]1O[C@H](OC[C@H]2O[C@@H](Oc3cc(O)c4c(=O)c(O)c(-c5ccc(O)c(O)c5)oc4c3)[C@H](O)[C@@H](O)[C@H]2O)[C@@H](O)[C@@H](O)[C@@H]1O (stereo in doubt) | > 500 |  |  |  |  |  |  |  |  |  |  |  |  |  |  |
| C[C@H]1[C@H](OC(=O)CCC(=O)O)O[C@@H]2O[C@@]3(C)CC[C@H]4[C@H](C)CC[C@@H]1[C@@]24OO3 [ARTESUNATE] |  | 374 | 2.9 | 12.7 | 150 |  |  |  |  |  |  |  |  |  |  |
| CCN(CC)CCCC(C)Nc1ccnc2cc(Cl)ccc12 (stereo not given) [CHLOROQUINE] |  | 415 | 12 | 8.3 | 600 | 97 | 58 |  |  |  |  |  |  |  |  |
| O=C1C=CC(O)(/C=C/C(=O)OC[C@H]2O[C@@H](Oc3ccc(O)cc3)[C@H](O)[C@@H](O)[C@@H]2O)C=C1 [ROBUSTASIDE D] | 5.1 | 37 | 195 | 221 | 33 |  |  | Non-toxic | 3 | 3 | 5.5 | 4.1 | 21 | 5.3 | 95 |
| O=C(/C=C/C1(O)C=CC(O)CC1=O)OC[C@H]1O[C@@H](Oc2ccc(O)cc2)[C@H](O)[C@@H](O)[C@@H]1O (stereo not given in full) [ROBUSTASIDE E] | 55.5 | > 10 | > 690 | > 690 | > 10 |  |  |  | 55.5 | 29.4 | 77.4 | 25.3 |  | 36.2 |  |
| COc1ccc(O)c(/C=C\C(=O)OC[C@H]2O[C@@H](Oc3ccc(O)cc3)[C@H](OC(=O)/C=C\c3cc(OC)ccc3O)[C@@H](O)[C@@H]2O)c1 [ROBUSTASIDE F] | 14.7 |  |  |  |  |  |  |  |  |  |  |  |  |  |  |
